According to ChEMBL document CHEMBL4261489, “Quantitative measurement of intracellular HDAC1/2 drug occupancy using a trans-cyclooctene largazole thiol probe” (Medchemcomm, 2017):
The source made the active and inactive calls. No cut-off for these calls is given here.

Key:
[1] = Apparent permeability of the compound; type: ADME; conditions: not told
[2] = biological target: T1, Histone deacetylase 1 (Homo sapiens, UniProt Q13547); assay: Competitive binding affinity to HDAC1 in human CD34positive cell-derived erythroid progenitor cells in presence of largazole thiol by tetrazine-PEG4-biotin-based SDS-PAGE/immunoblot analysis
Procedure, shortened: (§1)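 Mobilized peripheral blood CD34+ cells were expanded 7 days with CC100 cytokines, then 4 days in erythroid medium (SCF, IL-3, EPO, dexamethasone, β-estradiol). Cells got DMSO or 1–100 nM inhibitor (37 °C, 2 h or 24 h), then 3 μM TCO largazole thiol for 10 min. Lysates were clicked with 50 μM tetrazine-PEG4-biotin, pulled down on streptavidin and immunoblotted for HDAC1/2. Occupancy versus vehicle gave OC50 by sigmoidal fit.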

[3] = biological target: T2, Histone deacetylase 2 (Homo sapiens, UniProt Q92769); assay: Competitive binding affinity to HDAC2 in human CD34positive cell-derived erythroid progenitor cells in presence of largazole thiol by tetrazine-PEG4-biotin-based SDS-PAGE/immunoblot analysis; procedure, shortened: as §1
[4] = biological target: Histone deacetylase 3 (Homo sapiens) (UniProt O15379); assay: Binding affinity to HDAC3 in human CD34positive cell-derived erythroid progenitor cells by tetrazine-PEG4-biotin-based SDS-PAGE/immunoblot analysis
[5] = biological target: T1, Histone deacetylase 1; assay: Binding affinity to HDAC1 in human CD34positive cell-derived erythroid progenitor cells up to 3 uM by tetrazine-PEG4-biotin-based SDS-PAGE/immunoblot analysis
[6] = biological target: T2, Histone deacetylase 2; assay: Binding affinity to HDAC2 in human CD34positive cell-derived erythroid progenitor cells up to 3 uM by tetrazine-PEG4-biotin-based SDS-PAGE/immunoblot analysis
[7] = biological target: T1, Histone deacetylase 1; assay: Binding affinity to HDAC1 in human CD34positive cell-derived erythroid progenitor cells measured up to 120 mins by tetrazine-PEG4-biotin-based SDS-PAGE/immunoblot analysis
[8] = biological target: T2, Histone deacetylase 2; assay: Binding affinity to HDAC2 in human CD34positive cell-derived erythroid progenitor cells measured up to 120 mins by tetrazine-PEG4-biotin-based SDS-PAGE/immunoblot analysis
[9] = biological target: T1, Histone deacetylase 1; assay: Inhibition of C-terminal FLAG/His-tagged full length recombinant human HDAC1 expressed in baculovirus infected Sf9 insect cells using HDAC substrate 3 after 30 mins by fluorescence assay
Procedure, shortened: (§2)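 Fluorogenic deacetylation was run at 37 °C for 30 min in HEPES pH 7.5 buffer with NaCl, KCl, Tween 20, TCEP and BSA. Enzyme and substrate were: HDAC1 10 ng, HDAC2 5 ng or HDAC3 2 ng with 10 µM substrate 3; HDAC8 10 ng with 2 µM class 2a substrate 1. Compound ran at 0.001–10000 nM. Developer was added for 20 min at RT and fluorescence read at Ex360/Em460.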

[10] = biological target: T2, Histone deacetylase 2; assay: Inhibition of C-terminal FLAG or His-tagged full length recombinant human HDAC2 expressed in baculovirus infected Sf9 insect cells using HDAC substrate 3 after 30 mins by fluorescence assay; procedure, shortened: as §2
[11] = biological target: Histone deacetylase 3/Nuclear receptor corepressor 2 (HDAC3/NCoR2) (Homo sapiens, UniProt O15379); assay: Inhibition of C-terminal His-tagged full length recombinant human HDAC3/N-terminal GST-tagged NCOR2 (395 to 489 residues) expressed in baculovirus infected Sf9 insect cells using HDAC substrate 3 after 30 mins by fluorescence assay; procedure, shortened: as §2
[12] = biological target: T3, Histone deacetylase 8 (Homo sapiens, UniProt Q9BY41); assay: Inhibition of C-terminal His-tagged full length recombinant human HDAC8 expressed in baculovirus infected Sf9 insect cells using HDAC class 2a substrate 1 after 30 mins by fluorescence assay; procedure, shortened: as §2
T3 sequence (Q9BY41 whole entry): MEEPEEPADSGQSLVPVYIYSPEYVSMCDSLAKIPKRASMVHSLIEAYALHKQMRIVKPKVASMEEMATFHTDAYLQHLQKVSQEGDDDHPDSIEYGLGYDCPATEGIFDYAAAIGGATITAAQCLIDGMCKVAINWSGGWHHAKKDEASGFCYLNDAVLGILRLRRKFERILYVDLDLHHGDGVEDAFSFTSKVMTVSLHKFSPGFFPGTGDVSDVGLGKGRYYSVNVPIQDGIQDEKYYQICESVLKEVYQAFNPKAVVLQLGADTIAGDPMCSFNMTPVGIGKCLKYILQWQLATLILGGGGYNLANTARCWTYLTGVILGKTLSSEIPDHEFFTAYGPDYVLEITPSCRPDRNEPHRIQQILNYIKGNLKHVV

[13] = biological target: T2, Histone deacetylase 2

T2 sequence (Q92769 whole entry): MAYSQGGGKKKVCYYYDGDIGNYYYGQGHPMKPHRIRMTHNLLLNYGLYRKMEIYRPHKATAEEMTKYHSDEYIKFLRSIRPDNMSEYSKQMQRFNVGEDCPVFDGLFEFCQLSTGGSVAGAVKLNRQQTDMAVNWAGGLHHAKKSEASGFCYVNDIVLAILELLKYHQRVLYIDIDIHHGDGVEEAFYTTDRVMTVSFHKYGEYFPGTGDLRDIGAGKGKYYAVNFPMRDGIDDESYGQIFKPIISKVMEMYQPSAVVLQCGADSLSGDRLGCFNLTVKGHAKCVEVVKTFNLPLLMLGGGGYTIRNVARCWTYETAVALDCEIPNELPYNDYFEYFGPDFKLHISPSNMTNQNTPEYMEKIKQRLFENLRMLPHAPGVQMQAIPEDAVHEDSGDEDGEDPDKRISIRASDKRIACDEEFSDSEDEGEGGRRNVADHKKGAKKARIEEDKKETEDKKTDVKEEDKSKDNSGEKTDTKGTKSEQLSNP
T1 sequence (Q13547 whole entry): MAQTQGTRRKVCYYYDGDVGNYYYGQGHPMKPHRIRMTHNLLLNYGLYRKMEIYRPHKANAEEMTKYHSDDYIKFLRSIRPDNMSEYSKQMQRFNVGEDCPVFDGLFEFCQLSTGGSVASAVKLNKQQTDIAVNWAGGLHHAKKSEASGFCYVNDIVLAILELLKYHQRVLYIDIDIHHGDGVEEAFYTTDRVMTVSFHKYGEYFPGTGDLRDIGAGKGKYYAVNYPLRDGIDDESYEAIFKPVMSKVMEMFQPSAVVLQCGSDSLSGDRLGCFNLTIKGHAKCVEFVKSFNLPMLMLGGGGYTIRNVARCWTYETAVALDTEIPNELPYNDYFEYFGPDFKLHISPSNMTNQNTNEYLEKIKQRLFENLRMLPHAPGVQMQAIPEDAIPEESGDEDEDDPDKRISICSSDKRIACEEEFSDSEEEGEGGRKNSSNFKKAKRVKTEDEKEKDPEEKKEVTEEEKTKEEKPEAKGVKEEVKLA
Histone deacetylase 3 (Homo sapiens), sequence (O15379 whole entry): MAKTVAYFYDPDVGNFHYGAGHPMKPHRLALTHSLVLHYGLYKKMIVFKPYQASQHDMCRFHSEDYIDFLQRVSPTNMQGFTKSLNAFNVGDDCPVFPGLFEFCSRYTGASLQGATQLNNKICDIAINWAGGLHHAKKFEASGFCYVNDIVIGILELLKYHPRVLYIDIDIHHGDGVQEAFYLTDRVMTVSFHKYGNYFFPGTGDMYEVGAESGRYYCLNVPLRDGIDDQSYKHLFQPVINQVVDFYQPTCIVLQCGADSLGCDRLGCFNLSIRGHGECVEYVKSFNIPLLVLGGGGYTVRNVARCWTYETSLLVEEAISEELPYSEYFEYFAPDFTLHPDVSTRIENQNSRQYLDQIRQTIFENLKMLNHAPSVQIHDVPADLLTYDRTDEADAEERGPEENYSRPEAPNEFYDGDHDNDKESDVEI
Histone deacetylase 3/Nuclear receptor corepressor 2 (HDAC3/NCoR2), sequence (O15379 whole entry, the tested form may be a part): as the sequence (O15379 whole entry) above
Histone deacetylase 3/Nuclear receptor corepressor 2 (HDAC3/NCoR2), sequence (Q9Y618 whole entry, further chain, the tested form may be a part): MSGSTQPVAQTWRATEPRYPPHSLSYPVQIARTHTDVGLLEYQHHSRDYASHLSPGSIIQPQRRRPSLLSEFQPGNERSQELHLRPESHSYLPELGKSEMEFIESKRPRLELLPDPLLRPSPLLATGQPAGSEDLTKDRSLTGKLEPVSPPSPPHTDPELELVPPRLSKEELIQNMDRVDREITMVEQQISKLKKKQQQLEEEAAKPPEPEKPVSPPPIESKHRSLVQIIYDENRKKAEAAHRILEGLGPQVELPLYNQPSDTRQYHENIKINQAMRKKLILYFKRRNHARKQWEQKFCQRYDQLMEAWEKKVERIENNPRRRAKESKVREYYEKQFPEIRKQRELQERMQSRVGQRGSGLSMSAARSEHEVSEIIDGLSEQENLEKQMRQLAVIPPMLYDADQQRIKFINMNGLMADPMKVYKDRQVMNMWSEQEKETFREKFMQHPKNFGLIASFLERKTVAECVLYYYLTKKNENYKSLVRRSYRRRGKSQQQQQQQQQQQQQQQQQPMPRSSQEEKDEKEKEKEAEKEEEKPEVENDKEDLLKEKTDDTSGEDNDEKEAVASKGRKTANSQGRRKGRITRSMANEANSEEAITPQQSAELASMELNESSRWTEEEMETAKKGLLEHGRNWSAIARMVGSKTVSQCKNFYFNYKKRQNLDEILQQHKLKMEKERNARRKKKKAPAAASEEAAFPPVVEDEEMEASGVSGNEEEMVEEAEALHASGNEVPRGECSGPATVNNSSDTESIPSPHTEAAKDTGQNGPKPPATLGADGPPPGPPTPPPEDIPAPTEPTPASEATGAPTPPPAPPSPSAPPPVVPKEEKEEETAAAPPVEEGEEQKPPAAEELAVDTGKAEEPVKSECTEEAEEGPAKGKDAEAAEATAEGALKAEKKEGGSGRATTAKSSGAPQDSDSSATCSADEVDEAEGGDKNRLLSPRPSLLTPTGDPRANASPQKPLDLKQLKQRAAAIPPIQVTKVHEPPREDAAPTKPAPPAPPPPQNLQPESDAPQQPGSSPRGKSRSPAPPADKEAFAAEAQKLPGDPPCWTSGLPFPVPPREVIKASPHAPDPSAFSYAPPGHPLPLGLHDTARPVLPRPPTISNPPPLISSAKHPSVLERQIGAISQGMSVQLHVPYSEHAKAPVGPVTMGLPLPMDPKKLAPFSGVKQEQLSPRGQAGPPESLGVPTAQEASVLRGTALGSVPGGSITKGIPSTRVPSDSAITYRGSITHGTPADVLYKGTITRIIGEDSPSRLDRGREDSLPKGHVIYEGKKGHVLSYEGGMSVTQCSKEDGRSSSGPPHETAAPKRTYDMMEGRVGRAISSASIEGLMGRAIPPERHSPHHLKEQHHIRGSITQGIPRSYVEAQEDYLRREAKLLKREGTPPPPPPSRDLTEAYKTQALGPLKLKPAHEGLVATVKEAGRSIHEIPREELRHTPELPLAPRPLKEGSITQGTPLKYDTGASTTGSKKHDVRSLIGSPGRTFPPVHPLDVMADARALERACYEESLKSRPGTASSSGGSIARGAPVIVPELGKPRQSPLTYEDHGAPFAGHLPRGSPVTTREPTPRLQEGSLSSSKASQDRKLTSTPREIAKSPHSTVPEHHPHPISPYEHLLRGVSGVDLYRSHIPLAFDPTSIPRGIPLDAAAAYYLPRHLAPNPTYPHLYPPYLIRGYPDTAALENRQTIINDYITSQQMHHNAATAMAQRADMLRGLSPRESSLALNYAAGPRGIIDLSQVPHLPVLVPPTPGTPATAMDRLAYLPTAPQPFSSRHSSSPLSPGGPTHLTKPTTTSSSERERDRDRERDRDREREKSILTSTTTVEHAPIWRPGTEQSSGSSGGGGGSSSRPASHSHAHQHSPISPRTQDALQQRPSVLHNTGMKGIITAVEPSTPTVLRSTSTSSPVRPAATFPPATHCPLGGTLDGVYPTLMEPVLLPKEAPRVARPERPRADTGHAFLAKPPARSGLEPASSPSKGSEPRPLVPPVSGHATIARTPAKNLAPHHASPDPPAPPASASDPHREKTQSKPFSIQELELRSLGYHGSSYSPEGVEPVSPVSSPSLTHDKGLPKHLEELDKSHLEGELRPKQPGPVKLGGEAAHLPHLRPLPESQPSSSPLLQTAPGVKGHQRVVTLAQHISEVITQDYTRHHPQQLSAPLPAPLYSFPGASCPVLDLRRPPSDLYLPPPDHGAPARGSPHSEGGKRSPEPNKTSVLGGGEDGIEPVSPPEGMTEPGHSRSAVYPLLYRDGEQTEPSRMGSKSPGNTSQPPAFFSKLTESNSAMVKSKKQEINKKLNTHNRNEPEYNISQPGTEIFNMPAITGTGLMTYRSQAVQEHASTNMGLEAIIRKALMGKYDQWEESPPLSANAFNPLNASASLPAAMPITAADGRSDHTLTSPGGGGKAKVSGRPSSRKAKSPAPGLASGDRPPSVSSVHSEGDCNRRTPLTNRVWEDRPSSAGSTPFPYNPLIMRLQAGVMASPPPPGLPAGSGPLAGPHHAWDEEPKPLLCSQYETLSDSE

Compound	Papp [1] [×10⁻⁶ cm/s]	Activity [2]	Activity [3]	Activity [4]	Activity [5]	Activity [6]	Activity [7]	Activity [8]	IC50 [9] [nM]	IC50 [10] [nM]	IC50 [11] [nM]	IC50 [12] [nM]	Occ50 [13] [nM]
C[C@@]12CSC(=N1)c1csc(n1)CNC(=O)C[C@@H](/C=C/CCS)OC(=O)[C@H](CCCCNC(=O)O[C@@H]1CC/C=C/CCC1)NC2=O	3.23	Active	Active	inactive	Active	Active	Active	Active	1.9	6.6	1.1	1110	–
O=C(/C=C/c1ccc(CN(CCO)CCc2c[nH]c3ccccc23)cc1)NO	–	–	–	–	–	–	–	–	–	–	–	–	3
